This is an account of results in ChEMBL document CHEMBL1681772 (Bioorg Med Chem, 2011).

Molecules are shown by their SMILES.

The assay addresses T1, Prostaglandin G/H synthase 1 (Ovis aries, UniProt P05979).
T1 sequence (P05979 whole entry): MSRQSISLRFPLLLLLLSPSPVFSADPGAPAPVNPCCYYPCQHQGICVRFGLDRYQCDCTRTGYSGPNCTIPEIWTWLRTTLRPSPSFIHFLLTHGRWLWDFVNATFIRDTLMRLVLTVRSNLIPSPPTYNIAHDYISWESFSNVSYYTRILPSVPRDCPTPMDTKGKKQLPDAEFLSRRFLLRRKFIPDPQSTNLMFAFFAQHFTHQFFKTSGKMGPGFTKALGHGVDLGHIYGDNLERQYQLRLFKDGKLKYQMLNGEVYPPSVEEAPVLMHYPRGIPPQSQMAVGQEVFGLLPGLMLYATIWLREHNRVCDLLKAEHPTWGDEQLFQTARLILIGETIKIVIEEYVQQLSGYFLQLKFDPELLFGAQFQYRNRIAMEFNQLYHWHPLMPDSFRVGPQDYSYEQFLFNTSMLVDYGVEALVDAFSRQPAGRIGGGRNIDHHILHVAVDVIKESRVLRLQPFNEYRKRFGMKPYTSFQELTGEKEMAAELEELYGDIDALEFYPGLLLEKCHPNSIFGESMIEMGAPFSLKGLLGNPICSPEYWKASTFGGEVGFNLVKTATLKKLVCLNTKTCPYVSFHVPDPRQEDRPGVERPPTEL
Put plainly: Inhibition of ovine COX1 assessed as PGF2alpha level by EIA. Summed up: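 Ovine COX-1 with heme in 0.1 M Tris-HCl pH 8.0 (5 mM EDTA, 2 mM phenol); compound at […] (final), 2 min preincubation at 37 °C. Started with arachidonic acid (100 µM), stopped after 2 min with 1 M HCl. PGH2 reduced to PGF2α by stannous chloride and quantified by EIA (18 h, room temperature; Ellman's reagent, 410 nm). IC50 from percent inhibition, mean of two determinations.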
For the compound `COC1(c2cccc(CS(=O)(=O)Nc3ccccc3OCc3ccccc3)c2)CCOCC1`, the IC50 stood at 14.8 µM.

Turning to `COC1(c2cccc(CS(=O)(=O)Nc3ccc(Cl)cc3OCc3ccccc3)c2)CCOCC1`, the IC50 was 24.4 µM.

Consider `COC1(c2cccc(CS(=O)(=O)Nc3cc(Cl)ccc3OCc3ccccc3)c2)CCOCC1`, for which the half-maximal inhibitory concentration (IC50) came to 15.6 µM.

`COC1(c2cccc(CS(=O)(=O)Nc3cc(C)ccc3OCc3ccccc3)c2)CCOCC1`: the IC50 stood at 16.5 µM.

As to `COC1(c2cccc(CS(=O)(=O)Nc3ccc([N+](=O)[O-])cc3OCc3ccccc3)c2)CCOCC1`, the IC50 was found to be 7.9 µM.

Take `CCOC(=O)c1ccc(OCc2ccccc2)c(NS(=O)(=O)Cc2cccc(C3(OC)CCOCC3)c2)c1`: the IC50 amounted to 11.6 µM.

`COC1(c2cccc(CN(c3ccccc3OCc3ccccc3)S(C)(=O)=O)c2)CCOCC1`: the IC50 was above 100 µM.

For `COC1(c2cccc(CN(c3ccc(Cl)cc3OCc3ccccc3)S(C)(=O)=O)c2)CCOCC1`, the IC50 is above 100 µM.

On to `COC1(c2cccc(CN(c3cc(Cl)ccc3OCc3ccccc3)S(C)(=O)=O)c2)CCOCC1`, for which the IC50 was above 100 µM.

Regarding `COC1(c2cccc(CN(c3cc(C)ccc3OCc3ccccc3)S(C)(=O)=O)c2)CCOCC1`, the IC50 was above 100 µM.

Turning to `COC1(c2cccc(CN(c3ccc([N+](=O)[O-])cc3OCc3ccccc3)S(C)(=O)=O)c2)CCOCC1`, the IC50 turned out to be 13.5 µM.

For the compound `COC1(c2cccc(CNc3ccccc3OCc3ccccc3)c2)CCOCC1`, the concentration for half-maximal inhibition (IC50) was above 100 µM.

Turning to `COC1(c2cccc(CNc3ccc(Cl)cc3OCc3ccccc3)c2)CCOCC1`, the IC50 was found to be 34.6 µM.

As for `COC1(c2cccc(CNc3cc(Cl)ccc3OCc3ccccc3)c2)CCOCC1`, the IC50 is above 100 µM.

For `COC1(c2cccc(CNc3cc(C)ccc3OCc3ccccc3)c2)CCOCC1`, the IC50 was above 100 µM.

In the case of `COC1(c2cccc(CNc3ccc([N+](=O)[O-])cc3OCc3ccccc3)c2)CCOCC1`, the IC50 worked out at 88.8 µM.

On to `COC1(c2cccc(COc3ccccc3OCc3ccccc3)c2)CCOCC1`, for which the half-inhibitory concentration (IC50) was above 100 µM.

For `COC1(c2cccc(COc3ccc(Cl)cc3OCc3ccccc3)c2)CCOCC1`, the IC50 is above 100 µM.

As to `COC1(c2cccc(COc3ccc(Br)cc3OCc3ccccc3)c2)CCOCC1`, the IC50 is above 100 µM.

Turning to `CCOC(=O)c1ccc(OCc2cccc(C3(OC)CCOCC3)c2)c(OCc2ccccc2)c1`, the IC50 was 44.2 µM.

`CS(=O)(=O)Nc1ccc([N+](=O)[O-])cc1Oc1ccccc1` [NIMESULIDE]: the IC50 was 6.2 µM.
